Data taken from ChEMBL document CHEMBL1129566 (J Med Chem, 1996).
Converted amounts (≈) assume the structure as drawn.

Assays:
Enterococcus durans = experiment: Inhibitory concentration against purified beta-Lactam resistant PBP5 from Enterococcus durans; assay type: functional
How it was run: (§1)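 PBPs purified to homogeneity. IC50 measured by competition with fluorescent dansyl-penicillin or a coumarin analogue probe. Protein-bound fluorescence determined after TCA precipitation, filtration on glass fibre filters and drying, read on a fluorimeter.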

Streptococcus pneumoniae [1] = experiment: Inhibitory concentration against purified PBP2x from Streptococcus pneumoniae; assay type: functional; how it was run: as §1
Streptococcus pneumoniae [2] = experiment: Inhibitory concentration against purified cephalosporin-resistant PBP2x.505 from Streptococcus pneumoniae; assay type: functional; how it was run: as §1
Escherichia coli [3] = experiment: Inhibitory concentration against purified penicillin-binding protein(PBP) 1bgamma of Escherichia coli; assay type: functional
How it was run: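 PBP purified to homogeneity. IC50 from competition with dansyl-penicillin or a coumarin analogue; protein-bound fluorescence recovered by TCA precipitation and glass-fibre filtration, then read by fluorimetry after drying.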

[4] = molecular target: Beta-lactamase TEM (Escherichia coli) (UniProt P62593); experiment: Rate of hydrolysis in 0.1 M sodium phosphate buffer at pH=7.0 by Beta lactamase (TEM-4)
How it was run: (§2)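 β-Lactamases purified to homogeneity; hydrolysis rate of the cephalosporin substrate measured in 0.1 M sodium phosphate buffer, pH 7.0, by standard methods.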

Citrobacter freundii = experiment: In vitro minimum inhibitory concentration required to produce antibacterial activity against Citrobacter freundii 902; assay type: functional
How it was run: (§3)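 Two-fold agar dilution on Mueller-Hinton agar. Overnight broth cultures diluted in fresh broth to […]; 10⁴ CFU/spot applied by inoculating apparatus onto plates with graded drug concentrations. Incubated 18 h at 37 °C; MIC taken as the lowest concentration giving complete growth inhibition.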

[5] = molecular target: Beta-lactamase TEM (Escherichia coli) (UniProt P62593); experiment: Rate of hydrolysis in 0.1 M sodium phosphate buffer at pH=7.0 by Beta lactamase (TEM-3); how it was run: as §2
Streptococcus pneumoniae [6] = experiment: Minimum inhibitory concentration for antibacterial activity against Streptococcus pneumoniae Q19 (pen s); assay type: functional; how it was run: as §3
[7] = molecular target: Beta-lactamase (Proteus vulgaris) (UniProt P52664); experiment: Rate of hydrolysis in 0.1 M sodium phosphate buffer at pH=7.0 by Beta lactamase (Proteus vulgaris 1028)
Enterobacter cloacae = experiment: In vitro minimum inhibitory concentration required to produce antibacterial activity against Enterobacter cloacae 908SSI; assay type: functional; how it was run: as §3
[8] = molecular target: T1, Beta-lactamase SHV-1 (Escherichia coli) (UniProt P0AD63); experiment: Rate of hydrolysis in 0.1 M sodium phosphate buffer at pH=7.0 by Beta lactamase (SHV-4); how it was run: as §2
T1 sequence (whole entry): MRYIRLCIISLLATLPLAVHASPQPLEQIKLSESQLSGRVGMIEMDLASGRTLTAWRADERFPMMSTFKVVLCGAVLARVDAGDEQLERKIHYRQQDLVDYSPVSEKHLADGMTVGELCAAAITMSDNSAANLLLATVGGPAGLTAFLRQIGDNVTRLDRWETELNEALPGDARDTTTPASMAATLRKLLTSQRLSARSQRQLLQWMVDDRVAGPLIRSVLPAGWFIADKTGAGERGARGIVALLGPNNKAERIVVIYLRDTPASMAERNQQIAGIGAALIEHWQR

Staphylococcus aureus [9] = experiment: In vitro minimum inhibitory concentration required to produce antibacterial activity against Staphylococcus aureus 887MSSA; assay type: functional; how it was run: as §3
[10] = molecular target: Beta-lactamase (Bacillus licheniformis) (UniProt P00808); experiment: Rate of hydrolysis in 0.1 M sodium phosphate buffer at pH=7.0 by Beta lactamase (Bacillus licheniformis 749/C); how it was run: as §2
Enterococcus faecalis = experiment: In vitro minimum inhibitory concentration required to produce antibacterial activity against Enterococcus faecalis ATCC 29212; assay type: functional; how it was run: as §3
Streptococcus pneumoniae [11] = experiment: Inhibitory concentration against purified cephalosporin-resistant PBP2x.604 from Streptococcus pneumoniae; assay type: functional; how it was run: as §1
[12] = tested on: Staphylococcus epidermidis; experiment: Inhibitory concentration against purified beta-Lactam-resistant PBP2 from Staphylococcus epidermidis; assay type: functional; how it was run: as §1
Escherichia coli [13] = experiment: In vitro minimum inhibitory concentration required to produce antibacterial activity against Escherichia coli 25922; assay type: functional; how it was run: as §3
Streptococcus pneumoniae [14] = experiment: In vitro minimum inhibitory concentration required to produce antibacterial activity against Streptococcus pneumoniae 1/37(pen r); assay type: functional; how it was run: as §3
Pseudomonas aeruginosa [15] = experiment: (§4) In vitro minimum inhibitory concentration required to produce antibacterial activity against Pseudomonas aeruginosa ATCC 27853; assay type: functional; how it was run: as §3
Staphylococcus aureus [16] = experiment: In vitro minimum inhibitory concentration required to produce antibacterial activity against Staphylococcus aureus 743 MRSA; assay type: functional; how it was run: as §3
[17] = molecular target: T1, Beta-lactamase SHV-1 (Escherichia coli); experiment: Rate of hydrolysis in 0.1 M sodium phosphate buffer at pH=7.0 by Beta lactamase (SHV-2); how it was run: as §2
Pseudomonas aeruginosa [18] = experiment: as §4; assay type: functional; remark: listed apart in the source
How it was run: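 Two-fold agar dilution on Mueller-Hinton agar. Overnight broth cultures diluted in fresh broth, inoculum 10⁴ CFU/spot applied by inoculating apparatus to plates with graded drug concentrations. Plates incubated 18 h at 37 °C. MIC taken as lowest concentration completely inhibiting growth.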

[19] = molecular target: Beta-lactamase (Bacillus licheniformis) (UniProt P00808); experiment: Rate of hydrolysis in 0.1 M sodium phosphate buffer at pH=7.0 by Beta lactamase (B.l icheniformis 749/C); how it was run: as §2

Chain of Beta-lactamase TEM (Escherichia coli) (P62593 whole entry): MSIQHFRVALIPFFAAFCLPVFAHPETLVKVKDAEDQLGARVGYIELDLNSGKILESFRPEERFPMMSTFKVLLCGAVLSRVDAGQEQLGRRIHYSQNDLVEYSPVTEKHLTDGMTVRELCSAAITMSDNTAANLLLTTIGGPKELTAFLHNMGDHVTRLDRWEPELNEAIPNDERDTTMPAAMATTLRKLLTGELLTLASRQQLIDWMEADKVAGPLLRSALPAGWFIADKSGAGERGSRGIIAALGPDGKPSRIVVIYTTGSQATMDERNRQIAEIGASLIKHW
Chain of Beta-lactamase (Bacillus licheniformis) (P00808 whole entry): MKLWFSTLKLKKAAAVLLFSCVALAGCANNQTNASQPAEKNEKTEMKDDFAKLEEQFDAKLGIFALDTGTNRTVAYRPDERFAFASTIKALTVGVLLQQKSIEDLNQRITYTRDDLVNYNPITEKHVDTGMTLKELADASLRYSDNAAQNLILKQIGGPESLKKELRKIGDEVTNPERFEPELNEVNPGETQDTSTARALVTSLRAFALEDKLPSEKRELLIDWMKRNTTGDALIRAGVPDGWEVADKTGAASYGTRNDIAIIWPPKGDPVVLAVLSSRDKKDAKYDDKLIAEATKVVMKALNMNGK
Chain of Beta-lactamase (Proteus vulgaris) (P52664 whole entry, looked up): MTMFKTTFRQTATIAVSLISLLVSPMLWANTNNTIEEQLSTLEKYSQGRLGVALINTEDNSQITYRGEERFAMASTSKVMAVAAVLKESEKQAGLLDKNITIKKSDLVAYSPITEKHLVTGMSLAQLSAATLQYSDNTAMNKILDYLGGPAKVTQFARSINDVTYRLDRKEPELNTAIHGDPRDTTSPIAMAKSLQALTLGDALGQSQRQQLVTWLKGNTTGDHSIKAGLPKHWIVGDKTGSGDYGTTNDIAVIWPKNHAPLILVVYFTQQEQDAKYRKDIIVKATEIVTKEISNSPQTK

`Nc1nc(/C(=N/O)C(=O)N[C@@H]2C(=O)N3C(C(=O)O)=C(/C=C4\CCN(CC(F)(F)F)C4=O)CS[C@H]23)cs1` [RO 25-6833] gave an IC50 (Enterococcus durans) of 8 µM, an IC50 (Streptococcus pneumoniae [1]) of 0.3 µM and an IC50 (Streptococcus pneumoniae [2]) of 0.36 µM. The IC50 (Escherichia coli [3]) was 30 µM, the Activity (M min-1 (M of enzyme)-1) [4] was 305 and the MIC (Citrobacter freundii) was 0.25 µg/mL (≈ 0.457 µM). For the same compound, the Activity (M min-1 (M of enzyme)-1) [5] was 14, the MIC (Streptococcus pneumoniae [6]) was 0.06 µg/mL (≈ 0.11 µM) and the Activity (M min-1 (M of enzyme)-1) [7] was 461. For the same compound, the MIC (Enterobacter cloacae) was 0.5 µg/mL (≈ 0.915 µM), the Activity (M min-1 (M of enzyme)-1) [8] was 1390 and the MIC (Staphylococcus aureus [9]) was 1 µg/mL (≈ 1.83 µM). The Activity (M min-1 (M of enzyme)-1) [10] was 906, the MIC (Enterococcus faecalis) was 1 µg/mL (≈ 1.83 µM) and the IC50 (Streptococcus pneumoniae [11]) was 0.87 µM. The IC50 [12] was 25 µM, the MIC (Escherichia coli [13]) was no more than 0.06 µg/mL and the MIC (Streptococcus pneumoniae [14]) was 1 µg/mL (≈ 1.83 µM). The MIC (Pseudomonas aeruginosa [15]) was 16 µg/mL (≈ 29.3 µM), the MIC (Staphylococcus aureus [16]) was 8 µg/mL (≈ 14.6 µM) and the Activity (M min-1 (M of enzyme)-1) [17] was 1580.

`CC(C)(O/N=C(\C(=O)N[C@@H]1C(=O)N2C(C(=O)[O-])=C(C[n+]3ccccc3)CS[C@H]12)c1csc(N)n1)C(=O)O` [CEFTAZIDIME] was tested, and the MIC (Pseudomonas aeruginosa [18]) was 1 µg/mL (≈ 1.83 µM), the MIC (Citrobacter freundii) was 0.5 µg/mL (≈ 0.915 µM) and the MIC (Streptococcus pneumoniae [6]) was 0.25 µg/mL (≈ 0.457 µM). The MIC (Enterobacter cloacae) was 1 µg/mL (≈ 1.83 µM), the MIC (Staphylococcus aureus [9]) was 8 µg/mL (≈ 14.6 µM) and the MIC (Enterococcus faecalis) was greater than 32 µg/mL. The MIC (Escherichia coli [13]) was 0.25 µg/mL (≈ 0.457 µM), the MIC (Streptococcus pneumoniae [14]) was 16 µg/mL (≈ 29.3 µM) and the MIC (Staphylococcus aureus [16]) was greater than 32 µg/mL.

`CO/N=C(\C(=O)N[C@@H]1C(=O)N2C(C(=O)O)=C(CSc3nc(=O)c(O)nn3C)CS[C@H]12)c1csc(N)n1` [CEFTRIAXONE] was tested, and the IC50 (Enterococcus durans) was greater than 500 µM, the IC50 (Streptococcus pneumoniae [1]) was 0.5 µM and the IC50 (Streptococcus pneumoniae [2]) was 2.5 µM. It also gave an IC50 (Escherichia coli [3]) of 0.29 µM, an MIC (Pseudomonas aeruginosa [18]) of 16 µg/mL (≈ 28.9 µM) and an Activity (M min-1 (M of enzyme)-1) [4] of 643. It also gave an MIC (Citrobacter freundii) of 0.25 µg/mL (≈ 0.451 µM), an Activity (M min-1 (M of enzyme)-1) [5] of 79 and an MIC (Streptococcus pneumoniae [6]) of no more than 0.06 µg/mL. For the same compound, the MIC (Enterobacter cloacae) was 0.5 µg/mL (≈ 0.902 µM), the Activity (M min-1 (M of enzyme)-1) [19] was 1890 and the Activity (M min-1 (M of enzyme)-1) ([8]; Proteus vulgaris) was 3340. The MIC (Staphylococcus aureus [9]) was 4 µg/mL (≈ 7.21 µM), the MIC (Enterococcus faecalis) was greater than 32 µg/mL and the IC50 (Streptococcus pneumoniae [11]) was 5.5 µM. The IC50 [12] was 960 µM, the MIC (Escherichia coli [13]) was no more than 0.06 µg/mL and the MIC (Streptococcus pneumoniae [14]) was 2 µg/mL (≈ 3.61 µM). It also gave an MIC (Staphylococcus aureus [16]) greater than 32 µg/mL and an Activity (M min-1 (M of enzyme)-1) [17] of 2310.

Compound `C[C@@H](O)[C@H]1C(=O)N2C(C(=O)O)=C(SCCNC=N)C[C@H]12` [IMIPENEM ANHYDROUS] has an IC50 (Enterococcus durans) greater than 1000 µM, an IC50 (Streptococcus pneumoniae [1]) of 0.5 µM and an IC50 (Streptococcus pneumoniae [2]) of 0.5 µM. For the same compound, the IC50 (Escherichia coli [3]) was 0.01 µM, the IC50 (Streptococcus pneumoniae [11]) was 5.3 µM and the IC50 [12] was greater than 1000 µM.
